Columns and labels:
[1] = Solubility in aqueous media Ringer''s buffer, pH 7.4; assay type: physicochemical
[2] = system: Fusobacterium; test: In vitro activity against Fusobacterium sp.(GS-10); assay type: functional
Procedure, shortened: (§1)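 MIC determined under anaerobic conditions on Wilkins-Chalgren agar.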

[3] = system: Acinetobacter sp.; test: In vitro activity against Acinetobacter sp.(CMX 669).; assay type: functional
Procedure, shortened: (§2)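 MIC determined by agar dilution on brain-heart infusion agar under aerobic conditions.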

[4] = system: Clostridium perfringens; test: In vitro activity against Clostridium perfringens (SFBC 2026); assay type: functional
Procedure, shortened: (§3)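 MIC for anaerobic bacteria, measured on Wilkins-Chalgren agar.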

[5] = Solubility in aqueous media 0.15 N sulfate, pH 5.4; assay type: physicochemical; settings: read-out: S
[6] = system: Bacteroides thetaiotaomicron; test: In vitro activity against Bacteroides thetaiotaomicron (ATCC 29742); assay type: functional; procedure, shortened: as §1
[7] = Solubility in aqueous media 0.15Nacetate, pH 6.1; assay type: physicochemical; settings: 0.15 N acetate, read-out: S
[8] = system: Peptoniphilus asaccharolyticus; test: In vitro activity against Peptococcus asaccharolyticus (ATCC 14963).; assay type: functional; procedure, shortened: as §1
[9] = system: Clostridium perfringens; test: In vitro activity against Clostridium perfringens (788); assay type: functional; procedure, shortened: as §3
[10] = system: Bacteroides fragilis; test: In vitro activity against Bacteroides fragilis (SFM2929-1); assay type: functional; procedure, shortened: as §1
[11] = Solubility in aqueous media 0.1 N chloride, pH 6.5; assay type: physicochemical; settings: read-out: S
[12] = system: Bacteroides thetaiotaomicron; test: In vitro activity against Bacteroides thetaiotaomicron (106); assay type: functional; procedure, shortened: as §1
[13] = system: Bacteroides thetaiotaomicron; test: In vitro activity against Bacteroides thetaiotaomicron (SFM2975-2); assay type: functional; procedure, shortened: as §1
[14] = system: Prevotella bivia; test: In vitro activity against Bacteroides bivius(B 6140); assay type: functional; procedure, shortened: as §1
[15] = system: Finegoldia magna; test: In vitro activity against Peptococcus magnus (ATCC 29328); assay type: functional; procedure, shortened: as §1
[16] = system: Escherichia coli; test: In vitro activity against Escherichia coli Juhl; assay type: functional
Procedure, shortened: (§4)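 MIC for aerobic bacteria, measured on brain-heart infusion agar.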

[17] = system: Streptococcus equinus; test: In vitro activity against Streptococcus bovis (A5169).; assay type: functional; procedure, shortened: as §2
[18] = system: Phocaeicola vulgatus; test: In vitro activity against Bacteroides vulgatus(SFBC 2375); assay type: functional; procedure, shortened: as §1
[19] = Solubility in aqueous media urine, pH 5.1; assay type: physicochemical; settings: read-out: S
[20] = system: Pseudomonas aeruginosa; test: In vitro activity against Pseudomonas aeruginosa (A5007).; assay type: functional; procedure, shortened: as §2
[21] = system: Burkholderia cepacia; test: In vitro activity against Pseudomonas cepacia (296I); assay type: functional; procedure, shortened: as §2
[22] = system: Staphylococcus aureus; test: In vitro activity against Staphylococcus aureus(CMX 686B); assay type: functional; procedure, shortened: as §2
[23] = Solubility in aqueous media 0.15 N phosphate, pH 5.6; assay type: physicochemical; settings: read-out: S
[24] = system: Bacteroides fragilis; test: In vitro activity against Bacteroides fragilis (SFM2906A); assay type: functional; procedure, shortened: as §1
[25] = system: Clostridioides difficile; test: In vitro activity against Clostridium difficile (ATCC 9689); assay type: functional
[26] = system: Klebsiella aerogenes; test: In vitro activity against Enterobacter aerogenes (ATCC 13048).; assay type: functional; procedure, shortened: as §2
[27] = system: Escherichia coli; test: In vitro activity against Escherichia coli (DC-2); assay type: functional; procedure, shortened: as §4
[28] = system: Staphylococcus aureus; test: In vitro activity against Staphylococcus aureus(ATCC 6538P); assay type: functional; procedure, shortened: as §2
[29] = system: Klebsiella pneumoniae; test: In vitro activity against Klebsiella pneumoniae (ATCC 8045).; assay type: functional; procedure, shortened: as §2
[30] = system: Bacteroides fragilis; test: In vitro activity against Bacteroides fragilis (SFM2975-7); assay type: functional; procedure, shortened: as §1
[31] = Solubility in aqueous media urine, pH 7.0; assay type: physicochemical; settings: read-out: S
[32] = system: Streptococcus agalactiae; test: In vitro activity against Streptococcus agalactiae (CMX 508).; assay type: functional; procedure, shortened: as §2
[33] = system: Veillonella parvula; test: In vitro activity against Veillonella parvula (ATCC 10790); assay type: functional
Procedure, shortened: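 Anaerobic MICs measured by agar dilution on Wilkins-Chalgren agar.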

[34] = system: Escherichia coli; test: In vitro activity against Escherichia coli (H560); assay type: functional; procedure, shortened: as §4
[35] = system: Pseudomonas aeruginosa; test: In vitro activity against Pseudomonas aeruginosa (BMH10); assay type: functional; procedure, shortened: as §2
[36] = Solubility in aqueous media urine, pH 5.7; assay type: physicochemical; settings: read-out: S
[37] = system: Streptococcus pyogenes; test: In vitro activity against Streptococcus pyogenes(930 CONST).; assay type: functional; procedure, shortened: as §2

With `Cl.N[C@H]1CCN(c2nc3c(cc2F)c(=O)c(C(=O)O)cn3-c2ccc(F)cc2F)C1` the solubility [1] was 13 µg/mL, the MIC [2] was 0.25 µg/mL and the MIC [3] was 0.05 µg/mL. The MIC [4] was 0.12 µg/mL, the solubility [5] was 8.7 µg/mL and the MIC [6] was 0.5 µg/mL. For the same molecule, the solubility [7] was 4.1 µg/mL, the MIC [8] was 0.12 µg/mL and the MIC [9] was 0.12 µg/mL. The MIC [10] was 0.25 µg/mL, the solubility [11] was 4.5 µg/mL and the MIC [12] was 0.5 µg/mL. The MIC [13] was 1 µg/mL, the MIC [14] was 0.5 µg/mL and the MIC [15] was 0.06 µg/mL. For the same molecule, the MIC [16] was 0.02 µg/mL, the MIC [17] was 0.2 µg/mL and the MIC [18] was 0.25 µg/mL. The solubility [19] was 32.4 µg/mL, the MIC [20] was 0.1 µg/mL and the MIC [21] was 3.1 µg/mL. It also gave an MIC [22] of 0.05 µg/mL, a solubility [23] of 4.3 µg/mL and an MIC [24] of 0.25 µg/mL. For the same molecule, the MIC [25] was 1 µg/mL, the MIC [26] was 0.05 µg/mL and the MIC [27] was 0.2 µg/mL. The MIC [28] was 0.02 µg/mL, the MIC [29] was 0.01 µg/mL and the MIC [30] was 0.5 µg/mL. The solubility [31] was 17.1 µg/mL, the MIC [32] was 0.2 µg/mL and the MIC [33] was 0.25 µg/mL. For the same molecule, the MIC [34] was 0.01 µg/mL, the MIC [35] was 0.05 µg/mL and the solubility [36] was 27.5 µg/mL. For the same molecule, the MIC [37] was 0.1 µg/mL.
